In ChEMBL document CHEMBL1131582, “New substituted 1,4-benzoxazine derivatives with potential intracellular calcium activity” (J Med Chem, 1998):

Key:
Type in all cases: functional
Oryctolagus cuniculus [1] = species: Oryctolagus cuniculus; experiment: Concentration which inhibits 50% of contraction induced by caffeine on rabbit renal artery
Summary of the method: (§1)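 Male New Zealand White rabbit left renal artery rings (2.5–3 mm) in Krebs' solution at 37 °C, gassed 95% O2/5% CO2, 3 g preload, 90 min equilibration, isometric tension. Three matched control contractions to caffeine 10 mM, then caffeine contractions repeated at 20 min with each rising test concentration until maximal inhibition. IC50 by linear regression; five to nine preparations.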

Oryctolagus cuniculus [2] = species: Oryctolagus cuniculus; experiment: Inhibition of contraction induced by caffeine on rabbit renal artery; design: concentration or dose not given beside the values; summary of the method: as §1
Oryctolagus cuniculus [3] = species: Oryctolagus cuniculus; experiment: Concentration which inhibits 50% of contraction induced by potassium on rabbit renal artery
Summary of the method: (§2)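 Endothelium-denuded arterial rings, with denudation confirmed by no acetylcholine (1 μM) relaxation of tissue precontracted with phenylephrine 0.1 μM. After reproducible 40 mM K+ responses, sustained tonic contraction to K+ 40 mM or phenylephrine 5 μM. Test compound added cumulatively until maximal relaxation.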

Oryctolagus cuniculus [4] = species: Oryctolagus cuniculus; experiment: Concentration which inhibits 50% of contraction induced by phenylephrine on rabbit renal artery; summary of the method: as §2
Oryctolagus cuniculus [5] = species: Oryctolagus cuniculus; experiment: Inhibitory selectivity for Phenylephrine (PE) and Potassium (K+) induced contraction on rabbit renal artery
Oryctolagus cuniculus [6] = species: Oryctolagus cuniculus; experiment: Inhibition of contraction induced by phenylephrine on rabbit renal artery; summary of the method: as §2
Oryctolagus cuniculus [7] = species: Oryctolagus cuniculus; experiment: Inhibition of contraction induced by potassium on rabbit renal artery; summary of the method: as §2
Oryctolagus cuniculus [8] = species: Oryctolagus cuniculus; experiment: 50% inhibition of contraction induced by potassium on rabbit renal artery; summary of the method: as §2

Compound	IC50 (Oryctolagus cuniculus [1]) [µM]	IC50 (Oryctolagus cuniculus [3]) [µM]	IC50 (Oryctolagus cuniculus [4]) [µM]	IC50 ratio (Oryctolagus cuniculus [5])	Inhibition (Oryctolagus cuniculus [2]) [%]	Inhibition (Oryctolagus cuniculus [6]) [%]	Inhibition (Oryctolagus cuniculus [7]) [%]	Inhibition (Oryctolagus cuniculus [8]) [%]
Fc1ccc(C(OCCNCCCC2CN(Cc3ccccc3)c3ccccc3O2)c2ccc(F)cc2)cc1 (centres undefined)	> 30	> 100	> 100	–	5	12	26	–
COc1ccc(CCNCCC2CN(S(=O)(=O)c3cccc4cnccc34)c3ccccc3O2)cc1OC (centres undefined)	> 30	7.3	13.3	1.8	23	–	–	–
COc1ccc(CCN(C)CCCC2Oc3cc4c(cc3NC2=O)OCCO4)cc1OC (centres undefined)	> 30	2.2	14.6	7.3	0	–	–	–
COc1ccc(CCNCC2CN(C)c3ccccc3O2)cc1OC (centres undefined)	> 30	57.4	20.9	0.36	46	–	–	–
COc1ccc(CCN(CCCC2Oc3cc4c(cc3NC2=O)OCCO4)Cc2ccccc2)cc1OC (centres undefined)	> 30	≥ 100	100	>=1	0	47	41	–
Fc1ccc(N2CCN(CC3CN(Cc4ccccc4)c4ccccc4O3)CC2)cc1 (centres undefined)	> 30	52.4	10.9	0.21	2	–	–	–
COc1ccc(CCNCCC2CNc3ccccc3O2)cc1OC (centres undefined)	> 30	> 100	42	–	26	–	–	25
COc1ccc(CCNCC2CN(Cc3ccccc3)c3ccccc3O2)cc1OC (centres undefined)	> 30	9.4	11.4	1.2	48	–	–	–
CN(CCOC(c1ccc(F)cc1)c1ccc(F)cc1)CC1CNc2ccccc2O1 (centres undefined)	> 30	–	–	–	23	–	–	–
O=C1Nc2cc3c(cc2OC1CCCN1CCN(c2ccc(F)cc2)CC1)OCCO3 (centres undefined)	> 30	45.3	0.43	0.009	22	–	–	–
COc1ccc(CCNCCCC2CNc3ccccc3O2)cc1OC (centres undefined)	> 30	> 100	100	–	16	49	30	–
Fc1ccc(N2CCN(CC3CNc4ccccc4O3)CC2)cc1 (centres undefined)	> 30	24.7	1.6	0.07	9	–	–	–
COc1ccc(CCNCCCC2Oc3cc4c(cc3NC2=O)OCCO4)cc1OC (centres undefined)	> 30	> 100	14.2	–	0	–	38	–
Fc1ccc(N2CCN(CCCC3CNc4ccccc4O3)CC2)cc1 (centres undefined)	> 30	11	3.2	0.29	22	–	–	–
CN1CC(CN2CCN(c3ccc(F)cc3)CC2)Oc2ccccc21 (centres undefined)	> 30	23.1	1.4	0.06	32	–	–	–
Fc1ccc(C(OCCNCC2CN(Cc3ccccc3)c3ccccc3O2)c2ccc(F)cc2)cc1 (centres undefined)	> 30	17.6	93.3	5.3	5	–	–	–
COc1ccc(CCN(C)CCC2CN(Cc3ccccc3)c3ccccc3O2)cc1OC (centres undefined)	> 30	7.9	32.6	4.1	37	–	–	–

Continued, in another order:

IC50 (Oryctolagus cuniculus [1]) [µM]	IC50 (Oryctolagus cuniculus [3]) [µM]	IC50 (Oryctolagus cuniculus [4]) [µM]	IC50 ratio (Oryctolagus cuniculus [5])	Compound	Inhibition (Oryctolagus cuniculus [2]) [%]	Inhibition (Oryctolagus cuniculus [6]) [%]	Inhibition (Oryctolagus cuniculus [7]) [%]	Inhibition (Oryctolagus cuniculus [8]) [%]
> 30	–	–	–	COc1ccc(CCNCC2CNc3ccccc3O2)cc1OC (centres undefined)	26	–	–	–
13.9	8.6	43.1	5	COc1ccc(CCNCCCCC2CN(Cc3ccccc3)c3ccccc3O2)cc1OC (centres undefined)	–	–	–	–
> 30	76.5	–	0.06	Fc1ccc(N2CCN(CCCC3CN(Cc4ccccc4)c4ccccc4O3)CC2)cc1 (centres undefined)	0	–	–	–
11.8	10.2	21.6	2.1	COc1ccc(CCNCCCC2CN(Cc3ccccc3)c3ccccc3O2)cc1OC (centres undefined)	–	–	–	–
> 30	19	2.8	0.15	O=C(c1ccccc1)N1CC(CCCN2CCN(c3ccc(F)cc3)CC2)Oc2ccccc21 (centres undefined)	8	–	–	–
> 30	8.3	83.7	10.1	COc1ccc(CCNCCC2CN(S(=O)(=O)c3cccc4ccccc34)c3ccccc3O2)cc1OC (centres undefined)	46	–	–	–
21.8	44.7	11.8	0.26	COc1ccc(CCNCCC2CN(C)c3ccccc3O2)cc1OC (centres undefined)	–	–	–	–
30	15.1	33.7	2.2	COc1ccc(CCNCCC2CN(Cc3ccc(OC)c(OC)c3)c3ccccc3O2)cc1OC (centres undefined)	57	–	–	–
30	8.4	12.6	1.5	COc1ccc(CCNCCCC2CN(C(=O)c3ccccc3)c3ccccc3O2)cc1OC (centres undefined)	–	–	–	–
12.3	4.4	10.1	2.3	COc1ccc(CCNCCC2CN(Cc3ccccc3)c3ccccc3O2)cc1OC (centres undefined)	–	–	–	–
26.3	74.8	–	–	Fc1ccc(C(OCCNCC2CNc3ccccc3O2)c2ccc(F)cc2)cc1 (centres undefined)	–	–	–	–
